This is an account of results in ChEMBL document CHEMBL3217676, “Homodimers of the Antiviral Abacavir as Modulators of P-glycoprotein Transport in Cell Culture: Probing Tether Length” (Medchemcomm, 2013).

Usually IC50 stands for the concentration needed to halve the response being measured.

Data set [1] addresses T1, ATP-dependent translocase ABCB1 (Homo sapiens, UniProt P08183). As to the kind of experiment: Inhibition of P-gp overexpressed in human 12D7-MDR cells assessed as inhibition of calcein-AM efflux after 30 mins by flow cytometry. As to conditions: for inhibition (INH): human, 0.5 h; call rule not given here. It is filed as cell-based. A digest of the protocol: (§1)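 12D7-MDR cells (RPMI 1640, 10% FBS, 37 °C, 5% CO2), 125,000 in suspension in BME with calcein-AM 0.25 µM or NBD-Aba 5 µM final, plus increasing inhibitor concentrations, 30 min at 37 °C, DMSO held at 1%. Controls: GF120918 1 µM (positive), 1% DMSO (negative). Cells resuspended in ice-cold PBS pH 7.4; FL1 flow cytometry, 10,000 cells per point; IC50 from mean fluorescence.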

Data set [2] addresses T1, ATP-dependent translocase ABCB1. As to the kind of experiment: Inhibition of P-gp in human CMEC/D3 cells assessed as inhibition of NBD-Aba efflux after 30 mins by flow cytometry. It counts as cell-based. A digest of the protocol: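 hCMEC/D3 brain endothelial cells with endogenous P-gp, grown in supplemented EGM-2 on collagenated flasks. 125,000 cells in suspension in BME with NBD-Aba 5 µM final and increasing inhibitor concentrations, 30 min at 37 °C, 1% DMSO constant. GF120918 1 µM served as positive control. Cells resuspended in ice-cold PBS; FL1 flow cytometry on 10,000 cells; IC50 from mean fluorescence.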
For orientation: Flow cytometry measures light scatter and fluorescence of single cells or particles in a stream.

For data set [3] the target is unchanged. Nature of the data set: Inhibition of P-gp overexpressed in human 12D7-MDR cells assessed as inhibition of NBD-Aba efflux after 30 mins by flow cytometry. It counts as cell-based. To be noted: for inhibition (INH): human, 0.5 h. A digest of the protocol: as §1
Data set [4] has the same target. Nature of the data set: Inhibition of P-gp in human MCF7/DX1 cells assessed as cellular accumulation of [3H]-daunomycin after 30 mins by scintillation counting analysis. As to conditions: mcf7/dx1, 40 min, in the assay text read “40 mins” for “30 mins”. It counts as cell-based. The method in brief:
(§2)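 MCF-7/DX1 cells, 500,000 per well, seeded the day before and washed with ice-cold PBS. Incubated 40 min at 37 °C in BME with 5% calf serum, 0.25 µCi/mL [3H]-daunomycin and varying inhibitor concentrations; GF120918 1 µM as positive control. Cells washed, trypsinized 1 h at 37 °C, then scintillation counted. Counts normalized per 10,000 cells; IC50 from fitted concentration–response curves.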

Data set [5] has the same target. Nature of the data set: Ratio of inhibition of P-gp overexpressed in human 12D7-MDR cells using NBD-Aba as substrate to inhibition of P-gp in human MCF7/DX1 cells using NBD-Aba as substrate. It counts as cell-based.
Data set [6] has the same target. Nature of the data set: Inhibition of P-gp in human MCF7/DX1 cells assessed as cellular accumulation of NBD-Aba after 30 mins by flow cytometry. It is filed as cell-based. As to conditions: mcf7/dx1, 0.5 h. The method in brief: (§3)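 MCF-7/DX1 cells are maintained with 1 µM doxorubicin. 125,000 cells in BME, pretreated with substrate (BODIPY-prazosin 0.5 µM, NBD-Aba 5 µM or doxorubicin 3 µM final), then incubated with increasing inhibitor concentrations for 30 min at 37 °C in 1% DMSO. For doxorubicin, cells are re-pelleted and incubated a further 30 min in inhibitor-containing BME. Read-out: flow cytometry, FL1 for BODIPY-prazosin and NBD-Aba, FL2 (585/42) for doxorubicin; IC50 from mean fluorescence. GF120918 1 µM as positive control.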

For data set [7] the target is unchanged. As to the kind of experiment: Inhibition of P-gp in human MCF7/DX1 cells assessed as cellular accumulation of BODIPY-prazosin after 30 mins by flow cytometry. It counts as cell-based. To be noted: mcf7/dx1, 0.5 h. A digest of the protocol: as §3
A further data set has as its target P-gp (ABCB1) (Homo sapiens, UniProt P08183). Nature of the data set: Ratio of inhibition of P-gp in human CMEC/D3 cells using NBD-Aba as substrate to inhibition of P-gp in human MCF7/DX1 cells using NBD-Aba as substrate. It is filed as cell-based. To be noted: CMEC/D3 cells and MCF7/DX1 cells, probe NBD-Aba.
In data set [8] the target is T1, ATP-dependent translocase ABCB1. As to the kind of experiment: Inhibition of P-gp in human MCF7/DX1 cells assessed as cellular accumulation of doxorubicin after 30 mins by flow cytometry. It counts as cell-based. To be noted: mcf7/dx1, 0.5 h. The method in brief:
as §3

The target is the same in data set [9]. As to the kind of experiment: Inhibition of P-gp in human MCF7/DX1 cells assessed as cellular accumulation of NBD-Aba at 20 uM by confocal laser microscopy. It is filed as cell-based. As to conditions: mcf7/dx1, 20 µM. The method in brief:
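Confocal microscopy of MCF-7/DX1 cells given NBD-Aba 5 µM, with or without inhibitor at 20 µM.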

For data set [10] the target is unchanged. Nature of the data set: Displacement of [125I]-iodoarylazidoprazosin from human P-gp expressed in baculovirus-infected insect Sf9 cells incubated for 10 mins followed by UV light illumination for 20 mins by autoradiography. A digest of the protocol: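 Crude membranes (25 µg) from Sf9 cells infected with BV-MDR1 expressing human P-gp (72 h at 27 °C). Incubated 10 min at room temperature in the dark in 50 mM Tris-HCl pH 7.5 with 1 mM DTT and protease inhibitors, with [125I]-IAAP (~2200 Ci/mmol) and increasing inhibitor, then photo-crosslinked. Controls: 2.5% DMSO or GF120918 10 µM. Autoradiography and densitometry; values as percent of DMSO control, IC50 fitted.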
(In a radioligand displacement assay an active substance lowers the binding of a labelled ligand.)

The target is the same in data set [11]. Nature of the data set: Inhibition of P-gp in human MCF7/DX1 cells assessed as cellular accumulation of doxorubicin up to 100 uM after 30 mins by flow cytometry. It counts as cell-based. To be noted: mcf7/dx1, 0.5 h. A digest of the protocol: as §3
For data set [12] the target is unchanged. As to the kind of experiment: Inhibition of P-gp in human MCF7/DX1 cells assessed as cellular accumulation of BODIPY-prazosin up to 100 uM after 30 mins by flow cytometry. It is filed as cell-based. To be noted: mcf7/dx1, 0.5 h. The method in brief:
as §3

Data set [13] shares this target. Nature of the data set: Inhibition of P-gp in human MCF7/DX1 cells assessed as cellular accumulation of [3H]-daunomycin up to 100 uM after 30 mins by scintillation counting analysis. It counts as cell-based. As to conditions: mcf7/dx1, 40 min, in the assay text read “40 mins” for “30 mins”. A digest of the protocol:
as §2

Data set [14] has the same target. As to the kind of experiment: Inhibition of P-gp in human MCF7/DX1 cells assessed as cellular accumulation of NBD-Aba up to 100 uM after 30 mins by flow cytometry. It is filed as cell-based. To be noted: mcf7/dx1, 0.5 h. A digest of the protocol:
as §3

Structures are written as SMILES. A value given as a limit tells only on which side of the number the result lay.

T1 sequence (P08183 whole entry): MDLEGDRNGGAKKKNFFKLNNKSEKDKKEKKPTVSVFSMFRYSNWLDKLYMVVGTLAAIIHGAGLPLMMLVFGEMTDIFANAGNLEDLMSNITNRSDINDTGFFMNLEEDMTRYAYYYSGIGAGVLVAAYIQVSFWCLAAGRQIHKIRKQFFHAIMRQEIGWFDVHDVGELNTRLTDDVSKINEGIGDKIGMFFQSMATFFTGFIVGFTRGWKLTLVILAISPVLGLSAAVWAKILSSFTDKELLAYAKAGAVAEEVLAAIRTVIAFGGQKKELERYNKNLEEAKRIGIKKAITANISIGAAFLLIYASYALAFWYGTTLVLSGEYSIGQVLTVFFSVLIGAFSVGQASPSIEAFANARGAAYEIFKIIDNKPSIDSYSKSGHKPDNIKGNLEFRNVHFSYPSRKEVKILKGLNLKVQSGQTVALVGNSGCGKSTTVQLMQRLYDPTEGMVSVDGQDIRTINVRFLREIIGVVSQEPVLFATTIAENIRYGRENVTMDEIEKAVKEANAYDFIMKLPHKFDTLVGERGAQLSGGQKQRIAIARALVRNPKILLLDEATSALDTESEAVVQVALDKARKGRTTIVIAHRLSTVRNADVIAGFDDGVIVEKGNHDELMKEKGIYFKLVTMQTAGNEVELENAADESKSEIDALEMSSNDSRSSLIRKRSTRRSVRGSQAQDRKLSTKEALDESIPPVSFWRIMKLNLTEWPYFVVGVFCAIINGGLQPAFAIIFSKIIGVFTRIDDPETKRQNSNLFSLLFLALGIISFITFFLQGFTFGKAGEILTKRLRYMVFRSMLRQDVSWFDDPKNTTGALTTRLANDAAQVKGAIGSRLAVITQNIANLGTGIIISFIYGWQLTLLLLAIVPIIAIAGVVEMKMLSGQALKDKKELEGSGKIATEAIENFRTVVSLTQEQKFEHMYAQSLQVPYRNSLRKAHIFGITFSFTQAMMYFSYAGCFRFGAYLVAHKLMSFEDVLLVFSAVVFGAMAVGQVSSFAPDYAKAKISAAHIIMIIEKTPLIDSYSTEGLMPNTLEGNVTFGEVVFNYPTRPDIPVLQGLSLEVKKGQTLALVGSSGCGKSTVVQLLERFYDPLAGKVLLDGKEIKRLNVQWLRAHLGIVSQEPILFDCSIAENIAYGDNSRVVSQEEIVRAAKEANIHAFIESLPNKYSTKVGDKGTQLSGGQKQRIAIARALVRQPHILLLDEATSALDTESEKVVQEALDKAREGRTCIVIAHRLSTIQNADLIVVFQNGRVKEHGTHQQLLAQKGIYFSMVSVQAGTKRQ
P-gp (ABCB1), sequence (P08183 whole entry): as above

For the compound `Nc1nc(NC2CC2)c2ncn([C@H]3C=C[C@@H](COC(=O)CCC(=O)OC[C@@H]4C=C[C@H](n5cnc6c(NC7CC7)nc(N)nc65)C4)C3)c2n1`, in [1], the IC50 is 50000 nM and the “inhibition (INH)” value is reported as “Dose-dependent effect”.

Consider `Nc1nc(NC2CC2)c2ncn([C@H]3C=C[C@@H](COC(=O)CCCCCC(=O)OC[C@@H]4C=C[C@H](n5cnc6c(NC7CC7)nc(N)nc65)C4)C3)c2n1`, for which the results for the IC50 in data set [1], in data set [2] and in data set [3] were 7700 nM, 4100 nM and 10500 nM, respectively. For the same compound, the “inhibition (INH)” value in data set [1] and in data set [3] was “Dose-dependent effect” each time.

As for `Nc1nc(NC2CC2)c2ncn([C@H]3C=C[C@@H](COC(=O)CCCCCCCC(=O)OC[C@@H]4C=C[C@H](n5cnc6c(NC7CC7)nc(N)nc65)C4)C3)c2n1`, the values for the IC50 in data set [1], in [2] and in data set [3] were 2600 nM, 3800 nM and 2600 nM, respectively. For the same compound, the “inhibition (INH)” value in data set [1] and in [3] was “Dose-dependent effect” throughout.

As to `Nc1nc(NC2CC2)c2ncn([C@H]3C=C[C@@H](COC(=O)CCCCCCCCC(=O)OC[C@@H]4C=C[C@H](n5cnc6c(NC7CC7)nc(N)nc65)C4)C3)c2n1`, the INH in data set [4] came to 9.2 µM; in [6] it was 11.8 µM; in data set [7], 5.1 µM; in data set [8] it was 12.8 µM. For the same compound, the IC50 was 2300 nM in data set [1], 3600 nM in [2], 2100 nM in data set [3] and 240 nM in [10]. For the same compound, the “inhibition (INH)” value in [1] was “Dose-dependent effect”; in data set [3], “Dose-dependent effect”; in [9] it was “Active”; in data set [10] (human, sf9, 10 min) it was “Dose-dependent effect”. Also, in [5], the Ratio came out at 6. In addition, at P-gp (ABCB1), the selectivity ratio came to 3.

Consider `Nc1nc(NC2CC2)c2ncn([C@H]3C=C[C@@H](COC(=O)CCCCCCCCCCC(=O)OC[C@@H]4C=C[C@H](n5cnc6c(NC7CC7)nc(N)nc65)C4)C3)c2n1`, for which the IC50 is 1400 nM in [1], 1100 nM in data set [2] and 1800 nM in data set [3]. Further, the “inhibition (INH)” value in [1] and in data set [3] was “Dose-dependent effect” each time.

Take `Nc1nc(NC2CC2)c2ncn([C@H]3C=C[C@@H](CO)C3)c2n1` [ABACAVIR]: the IC50 in data set [1], in [2] and in data set [3] was more than 500000 nM in each case. Also, the “inhibition (INH)” value in data set [11], in [12], in data set [13] and in [14] was “Not Active” each time.
